In assay [1] the target is T1, Protein cereblon/Zinc finger protein Aiolos (Homo sapiens) (UniProt Q96SW2+Q9UKT9). The assay can be described thus: Protac activity at CRBN/IKZF3 in human MM1S cells assessed as IKZF3 degradation at 100 nM measured after 6 hrs by Western blot analysis. Format: cell-based. The procedure, abridged: (§1)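 Time course in MM1S cells (1 × 10^6 cells per well, seeded overnight) under 100 nM degrader. Whole-cell RIPA lysates analysed by 7.5−12% SDS-PAGE and PVDF immunoblot. Primary antibody at 4 °C overnight, HRP secondary 1 h, ECL detection with densitometry.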
T1 sequence (Q96SW2 whole entry, looked up): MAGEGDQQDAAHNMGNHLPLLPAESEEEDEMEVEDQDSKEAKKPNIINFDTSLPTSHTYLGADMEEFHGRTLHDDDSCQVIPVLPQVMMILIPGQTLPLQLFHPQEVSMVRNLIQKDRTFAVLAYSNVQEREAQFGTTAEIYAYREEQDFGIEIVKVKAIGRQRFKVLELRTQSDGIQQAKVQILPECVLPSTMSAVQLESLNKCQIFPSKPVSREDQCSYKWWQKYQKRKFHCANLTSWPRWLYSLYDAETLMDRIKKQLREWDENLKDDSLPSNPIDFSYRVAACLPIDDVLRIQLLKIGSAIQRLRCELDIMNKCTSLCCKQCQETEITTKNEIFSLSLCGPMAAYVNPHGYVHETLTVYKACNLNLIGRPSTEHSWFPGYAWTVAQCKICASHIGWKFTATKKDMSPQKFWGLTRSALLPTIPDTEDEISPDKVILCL
T1 sequence (Q9UKT9 whole entry, looked up): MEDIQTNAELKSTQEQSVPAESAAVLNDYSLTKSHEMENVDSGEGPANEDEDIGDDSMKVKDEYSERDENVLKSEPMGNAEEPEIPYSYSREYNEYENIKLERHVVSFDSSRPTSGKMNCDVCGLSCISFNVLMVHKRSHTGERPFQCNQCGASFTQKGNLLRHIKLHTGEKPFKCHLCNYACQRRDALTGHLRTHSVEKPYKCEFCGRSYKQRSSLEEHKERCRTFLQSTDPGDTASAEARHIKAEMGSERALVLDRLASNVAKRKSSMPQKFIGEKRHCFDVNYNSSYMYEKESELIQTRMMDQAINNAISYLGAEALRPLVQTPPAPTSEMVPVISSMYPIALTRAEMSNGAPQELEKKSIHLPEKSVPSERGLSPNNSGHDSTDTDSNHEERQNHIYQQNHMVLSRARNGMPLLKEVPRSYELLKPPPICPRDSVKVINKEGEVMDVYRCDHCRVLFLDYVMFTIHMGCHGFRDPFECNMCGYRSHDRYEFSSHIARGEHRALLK
(Immunoblotting shows a protein as a band on a membrane.)

Assay [2] concerns the target T1, Protein cereblon/Zinc finger protein Aiolos (Homo sapiens). The assay can be described thus: Protac activity at CRBN/IKZF3 in human MM1S cells assessed as IKZF3 degradation at 100 nM measured after 4 hrs by Western blot analysis. It counts as cell-based. A digest of the protocol:
as §1

Assay [3] has as its target T2, Cereblon/Ikaros (Homo sapiens) (UniProt Q96SW2+Q13422). Kind of assay: Protac activity at CRBN/IKZF1 in human MM1S cells assessed as IKZF1 degradation measured after 6 hrs by Western blot analysis. It counts as cell-based.
The target of assay [4] is T3, Protein cereblon/Histone deacetylase 1 (Homo sapiens) (UniProt Q13547+Q96SW2). Kind of assay: Protac activity at CRBN/HDAC1 in human MM1S cells assessed as HDAC1 degradation at 100 nM measured up to 8 hrs by Western blot analysis. It counts as cell-based.
T3 sequence (Q13547 whole entry, looked up): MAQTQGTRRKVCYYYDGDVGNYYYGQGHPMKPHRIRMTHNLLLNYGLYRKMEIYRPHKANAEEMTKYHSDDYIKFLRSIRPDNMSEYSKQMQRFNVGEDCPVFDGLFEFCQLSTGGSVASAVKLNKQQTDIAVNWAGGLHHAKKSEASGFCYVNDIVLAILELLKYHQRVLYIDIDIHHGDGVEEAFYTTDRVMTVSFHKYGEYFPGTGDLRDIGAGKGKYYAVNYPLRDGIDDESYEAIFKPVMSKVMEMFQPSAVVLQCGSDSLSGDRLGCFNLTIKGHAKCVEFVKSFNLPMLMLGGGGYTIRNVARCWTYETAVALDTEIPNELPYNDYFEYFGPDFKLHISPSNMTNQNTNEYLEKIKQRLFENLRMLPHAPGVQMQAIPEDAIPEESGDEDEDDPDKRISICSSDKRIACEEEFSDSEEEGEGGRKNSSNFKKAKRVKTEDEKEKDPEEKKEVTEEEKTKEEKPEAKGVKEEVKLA
T3 sequence (Q96SW2 whole entry, looked up): as the sequence (Q96SW2 whole entry, looked up) above
In assay [5] the target is T4, Protein cereblon/Protein deacetylase HDAC6 (Homo sapiens, UniProt Q9UBN7+Q96SW2). The assay can be described thus: Protac activity at CRBN/HDAC6 in human A375 cells assessed as HDAC6 degradation up to 1 uM incubated for 6 hrs by Western blot analysis. It counts as cell-based.
T4 sequence (Q96SW2 whole entry, looked up, one chain of several): as the sequence (Q96SW2 whole entry, looked up) above
Assay [6] deals with T5, Protein deacetylase HDAC6 (Homo sapiens, UniProt Q9UBN7).
T5 sequence (Q9UBN7 whole entry): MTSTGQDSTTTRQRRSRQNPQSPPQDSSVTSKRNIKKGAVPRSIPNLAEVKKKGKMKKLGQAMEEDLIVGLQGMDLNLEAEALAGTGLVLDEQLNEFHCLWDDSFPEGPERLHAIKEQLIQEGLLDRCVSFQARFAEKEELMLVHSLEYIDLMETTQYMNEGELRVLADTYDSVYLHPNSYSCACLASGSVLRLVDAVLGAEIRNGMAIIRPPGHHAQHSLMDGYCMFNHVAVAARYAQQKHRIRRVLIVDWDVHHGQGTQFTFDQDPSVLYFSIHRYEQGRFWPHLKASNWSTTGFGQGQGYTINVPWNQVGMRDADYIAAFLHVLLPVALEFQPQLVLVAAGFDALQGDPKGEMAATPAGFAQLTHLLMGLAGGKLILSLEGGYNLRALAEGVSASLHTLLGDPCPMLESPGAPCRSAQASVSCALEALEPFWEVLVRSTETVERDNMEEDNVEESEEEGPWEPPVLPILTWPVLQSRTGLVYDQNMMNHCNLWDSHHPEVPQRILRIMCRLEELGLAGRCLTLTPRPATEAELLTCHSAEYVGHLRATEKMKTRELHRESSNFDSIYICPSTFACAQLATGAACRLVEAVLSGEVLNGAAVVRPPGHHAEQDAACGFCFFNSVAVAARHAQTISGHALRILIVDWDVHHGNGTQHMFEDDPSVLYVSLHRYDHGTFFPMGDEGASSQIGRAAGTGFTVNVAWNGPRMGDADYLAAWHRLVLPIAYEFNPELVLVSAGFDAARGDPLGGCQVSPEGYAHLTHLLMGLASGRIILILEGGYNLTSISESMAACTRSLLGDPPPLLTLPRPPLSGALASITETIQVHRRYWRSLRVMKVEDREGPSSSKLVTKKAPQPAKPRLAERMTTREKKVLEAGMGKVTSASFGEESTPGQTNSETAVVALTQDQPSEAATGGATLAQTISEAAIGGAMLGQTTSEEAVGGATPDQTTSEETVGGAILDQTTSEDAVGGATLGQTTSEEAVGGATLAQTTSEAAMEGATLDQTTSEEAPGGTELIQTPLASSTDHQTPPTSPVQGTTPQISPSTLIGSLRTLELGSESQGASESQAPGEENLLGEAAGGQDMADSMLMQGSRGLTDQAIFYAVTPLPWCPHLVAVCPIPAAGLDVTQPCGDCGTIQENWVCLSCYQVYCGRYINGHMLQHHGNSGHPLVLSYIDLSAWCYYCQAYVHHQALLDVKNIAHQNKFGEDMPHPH
Kind of assay: Inhibition of human N-terminal tagged human HDAC6 expressed in HEK293T/17 using Ac-Gly-Ala-[Ac-Lys]-AMC as substrate preincubated for 10 mins followed by substrate addition and measured after 15 mins by fluorescence assay.

The target of assay [7] is T1, Protein cereblon/Zinc finger protein Aiolos (Homo sapiens). Kind of assay: Protac activity at CRBN/IKZF3 in human MM1S cells assessed as IKZF3 degradation at 100 nM measured after 6 hrs in presence of HDAC6 inhibitor Next-A by Western blot analysis. It counts as cell-based. A digest of the protocol:
(§2)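 MM1S cells seeded at 1 × 10^6 per well overnight. Pretreated 1 h with pomalidomide, Next-A, MLN 4924 or DMSO, then given 100 nM degrader or DMSO for 6 h. Lysed in RIPA with protease inhibitors, 10−40 μg protein run on SDS-PAGE and transferred to PVDF. Blots probed for IKZF1/IKZF3, detected by ECL and quantified by densitometry.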

Assay [8] concerns the target T4, Protein cereblon/Protein deacetylase HDAC6. The assay can be described thus: Protac activity at CRBN/HDAC6 in human MM1S cells assessed as HDAC6 degradation at 100 nM measured after 6 hrs in presence of NAE inhibitor MLN 4924 by Western blot analysis. Format: cell-based.
Assay [9] deals with T2, Cereblon/Ikaros (Homo sapiens). Kind of assay: Protac activity at CRBN/IKZF1 in human MM1S cells assessed as IKZF1 degradation at 100 nM measured after 6 hrs in presence of NAE inhibitor MLN 4924 by Western blot analysis. It counts as cell-based. A digest of the protocol: as §2
The target of assay [10] is T1, Protein cereblon/Zinc finger protein Aiolos (Homo sapiens). The assay can be described thus: Protac activity at CRBN/IKZF3 in human MM1S cells assessed as IKZF3 degradation at 100 nM measured after 6 hrs in presence of NAE inhibitor MLN 4924 by Western blot analysis. Format: cell-based. A digest of the protocol:
as §2

Assay [11] has as its target T4, Protein cereblon/Protein deacetylase HDAC6. Kind of assay: Protac activity at CRBN/HDAC6 in human MM1S cells assessed as HDAC6 degradation at 100 nM measured after 6 hrs in presence of proteasome inhibitor bortezomib by Western blot analysis. Format: cell-based.
The target of assay [12] is T3, Protein cereblon/Histone deacetylase 1 (Homo sapiens). The assay can be described thus: Protac activity at CRBN/HDAC1 in human MM1S cells assessed as HDAC1 degradation at 100 nM measured after 6 hrs in presence of proteasome inhibitor bortezomib by Western blot analysis. It counts as cell-based.
The test system of assay [13] is MM1.S. The assay can be described thus: Effect on HDAC1 mRNA expression in human MM1S cells at 100 nM measured after 6 hrs by SYBR green dye-based qRT-PCR analysis. Format: functional, cell-based. A digest of the protocol: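 After treatment, MM1S cells washed twice with cold PBS. Total RNA extracted and normalized, then reverse-transcribed. 10 ng cDNA amplified with SYBR Green: 50 °C 2 min, 95 °C 2 min, then 40 cycles of 95 °C 1 s / 60 °C 30 s, followed by a melt curve. Expression calculated by the 2−ΔΔCt method.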
(In qPCR the cycle at which signal appears reflects the starting amount.)

Assay [14] has as its system MM1.S. Kind of assay: Induction of apoptosis in human MM1S cells assessed as cleavage of casapse3 measured after 48 hrs by Western blot analysis. It counts as functional, cell-based.
Assay [15] has as its target Histone deacetylase (Homo sapiens) (UniProt Q13547+O15379+Q9UBN7+Q92769+Q9UQL6+Q8WUI4+Q9BY41+Q96DB2+P56524+Q9UKV0+Q969S8). The note with it: at 100 nM.

The source made the active and inactive calls. The calls are words filed in the database; no cut-off is given here.

`CCCCN(Cc1ccc(C(=O)NO)cc1)C(=O)Nc1ccc(OCCCCCn2cc(CNc3cccc4c3C(=O)N(C3CCC(=O)NC3=O)C4=O)nn2)cc1` (stereo not given): the outcome (in assay [1]; in assay [2]; in [5]; in [7]; with MM1.S [13]) was Active. In addition, the Activity entry (in assay [3]; with MM1.S [14]) was “Dose-dependent effect” each time. The outcome in [4], in assay [8], in assay [9], in [10], in [11] and in assay [12] was inactive. In assay [6], the half-inhibitory concentration (IC50) (in general, the concentration needed to halve the response being measured) worked out at 8.7 nM. Also, the inhibition result in assay [15] was “inactive”.

Source of the values: ChEMBL document CHEMBL4311941, “Development of Multifunctional Histone Deacetylase 6 Degraders with Potent Antimyeloma Activity” (J Med Chem, 2019).
